Series [1] in a line: melting temperature; fluorescence melt of hairpins on a sequencing array, two-state fit, raised by 9.35 °C to match UV melts. The conditions noted are these: sodium 0.088 M. An outline of the steps:
(§1)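 Library hairpins on a sequenced MiSeq flow cell carried annealed Cy3 and quencher oligos, and their Cy3 fluorescence was imaged in 50 mM Na-HEPES pH 8.0 with 25 mM NaCl, in 2.5 °C steps up to 60 °C. Signals were normalised to Cy3 before quenching and to control constructs. Melting temperature and folding enthalpy were obtained from bootstrapped two-state fits, combined by inverse-variance weighting across four replicates, and the fitted temperatures were then raised by 9.35 °C to match UV melts.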

The nature of series [2]: folding enthalpy; higher = less favourable; fluorescence melt of hairpins on a sequencing array, two-state fit. The conditions noted are these: sodium 0.088 M. An outline of the steps:
as §1

Regarding GAAGCCGAAAGGCTTTTC ((((((....)))..))), the Tm in series [1] stood at 54.7 °C. In addition, the folding enthalpy in series [2] was -12 kcal/mol.
Turning to GAAGCCGGAAACGGCCTC ((.((((....)))).)), the Tm in series [1] worked out at 39.2 °C. The folding enthalpy in series [2] is -10 kcal/mol.
Regarding GAAGCGGGAAACCGTTTC (((.(((....))).))), in series [1], the Tm was found to be 47.1 °C. For the same sequence, the folding enthalpy in series [2] was -28.2 kcal/mol.
As for GAAGCTGGAAACAACTTC ((((.((....)).)))), the Tm in series [1] was 34.9 °C. The folding enthalpy in series [2] is -24.2 kcal/mol.
The corresponding values for GAAGCTGGAAACAGCTCC (.(((((....))))).) are 39 °C and -13.7 kcal/mol.
The corresponding values for GAAGGAGCGAAAGCTTTC (((..(((....)))))) are 28.4 °C and -9.13 kcal/mol.
Consider GAAGGCCCGAAAGGGTTC (((..(((....)))))), for which the Tm in series [1] was 25.5 °C. Further, the folding enthalpy in series [2] was -17.4 kcal/mol.
The matching figures for GAAGGCCGAAAGGCTTC (((.(((....)))))): 48.7 °C and -15.6 kcal/mol.
The corresponding values for GAAGGCGAAAGCCACTTC ((((((....)))..))) are 40.6 °C and -13.1 kcal/mol.
Take GAAGGCGAAAGCCATTC ((((((....))).))): the Tm in series [1] turned out to be 39.7 °C. In addition, the folding enthalpy in series [2] is -10.4 kcal/mol.
The matching figures for GAAGGCGAAAGCCTATTC ((((((....)))..))): 32.1 °C and -8.36 kcal/mol.
The corresponding values for GAAGGCGAAAGCCTGTTC ((((((....)))..))) are 47.9 °C and -9.93 kcal/mol.
The matching figures for GAAGGCGAAAGCCTTTC ((((((....))).))): 53.7 °C and -10.6 kcal/mol.
As for GAAGGCGAAAGCCTTTTC ((((((....)))..))), the Tm in series [1] turned out to be 51.3 °C. Besides, the folding enthalpy in series [2] is -11.1 kcal/mol.
Regarding GAAGGGGGAAACCCCTTC (((((((....))))))), the Tm in series [1] was found to be 61.5 °C. Besides, the folding enthalpy in series [2] is -37 kcal/mol.
The matching figures for GAAGGGGGAAACCCTTTC (((.(((....))).))): 41.1 °C and -18.7 kcal/mol.
With GAAGGTGGAAACGCTTTC (((.(.(....).).))), the Tm in series [1] stood at 24.2 °C. For the same sequence, the folding enthalpy in series [2] is -9.77 kcal/mol.
The corresponding values for GAAGTACGAAAGTATTC (((.(((....)))))) are 27.1 °C and -10.4 kcal/mol.
On to GAAGTAGCGAAAGCTTTC (((..(((....)))))), for which, in series [1], the Tm stood at 30.3 °C. Further, the folding enthalpy in series [2] is -9.46 kcal/mol.
The corresponding values for GAAGTCCGAAAGGAGTTC (((.(((....))).))) are 55.2 °C and -33.7 kcal/mol.
On to GAAGTCGGAAACAACTTC (((((.(....).))))), for which the Tm in series [1] is 33.4 °C. Also, the folding enthalpy in series [2] is -27.2 kcal/mol.
The matching figures for GAAGTGGGAAACCACTTC (((((((....))))))): 59.9 °C and -45.4 kcal/mol.
For GAATAACGAAAGTTTTC (((.(((....)))))), in series [1], the Tm is 29.7 °C. Moreover, in series [2], the folding enthalpy is -13.7 kcal/mol.
For GAATACCCGAAAGGGTTC (((..(((....)))))), the Tm in series [1] worked out at 33 °C. Also, the folding enthalpy in series [2] was -7.33 kcal/mol.
The corresponding values for GAATACGAAAGTATGTTC ((((((....)))..))) are 32.3 °C and -14.2 kcal/mol.
In the case of GAATAGCGAAAGCTCTTC (((.(((....))).))), the Tm in series [1] amounted to 38.7 °C. Moreover, the folding enthalpy in series [2] is -19.4 kcal/mol.
The corresponding values for GAATAGGGAAACCCATTC ((((.((....)).)))) are 29.5 °C and -17.1 kcal/mol.
As for GAATATGGAAACATATTC (((((((....))))))), the Tm in series [1] was determined as 48.1 °C. Besides, the folding enthalpy in series [2] is -35.1 kcal/mol.
Turning to GAATCAGAAATGATTC ((((((....)))))), in series [1], the Tm turned out to be 45.6 °C. Moreover, in series [2], the folding enthalpy was -32.9 kcal/mol.
Turning to GAATCAGGAAACTGATTC (((((((....))))))), the Tm in series [1] was 55.8 °C. In series [2], the folding enthalpy is -42.6 kcal/mol.
Take GAATCCCCGAAAGGGTTC (((..(((....)))))): the Tm in series [1] was 31 °C. The folding enthalpy in series [2] was -14.4 kcal/mol.
The corresponding values for GAATCCGAAAGGAGATTC ((((((....)))..))) are 36.4 °C and -18.7 kcal/mol.
As to GAATCCGAAAGGAGGTTC ((((((....)))..))), in series [1], the Tm was determined as 26.2 °C. In series [2], the folding enthalpy is -10.9 kcal/mol.
Take GAATCCGAAAGGATCTTC ((((((....)))..))): in series [1], the Tm was determined as 51.3 °C. Moreover, the folding enthalpy in series [2] is -24.5 kcal/mol.
In the case of GAATCGCGAAAGCGTTTC (((.(((....))).))), the Tm in series [1] came to 46.2 °C. For the same sequence, the folding enthalpy in series [2] was -21.9 kcal/mol.
The matching figures for GAATCGGAAACGATTC ((((((....)))))): 55.7 °C and -36.1 kcal/mol.
As to GAATCGGGAAACCGATTC (((((((....))))))), the Tm in series [1] was determined as 63.6 °C. In addition, the folding enthalpy in series [2] is -40.8 kcal/mol.
For GAATGACGAAAGTCCTTC (((.(((....))).))), the Tm in series [1] was determined as 38.5 °C. Also, the folding enthalpy in series [2] is -26.7 kcal/mol.
On to GAATGACGAAAGTCTTC (((.(((....)))))), for which, in series [1], the Tm came out at 34.6 °C. The folding enthalpy in series [2] is -16.6 kcal/mol.
For GAATGACGAAAGTCTTTC (((.(((....))).))), in series [1], the Tm amounted to 44.6 °C. In addition, the folding enthalpy in series [2] was -25.6 kcal/mol.
The matching figures for GAATGAGGAAACTCACTC ((.((((....)))).)): 26 °C and -11.2 kcal/mol.
Regarding GAATGCGAAAGCAATTC ((((((....))).))), the Tm in series [1] stood at 48.4 °C. For the same sequence, the folding enthalpy in series [2] is -18.7 kcal/mol.
The corresponding values for GAATGCGAAAGCATTTTC ((((((....)))..))) are 49 °C and -14.6 kcal/mol.
Take GAATGCGGAAACACATTC (((((.(....).))))): the Tm in series [1] came to 39.8 °C. In addition, the folding enthalpy in series [2] is -32.6 kcal/mol.
The corresponding values for GAATGCGGAAACGTATTC ((((.((....)).)))) are 47.6 °C and -35.2 kcal/mol.
The matching figures for GAATGGCGAAAGCCTTC (((.(((....)))))): 41.1 °C and -11.9 kcal/mol.
As to GAATGGGGAAACCCATCC (.(((((....))))).), the Tm in series [1] worked out at 36.5 °C. Besides, the folding enthalpy in series [2] is -12.7 kcal/mol.
The matching figures for GAATGTGGAAACACACTC ((.((((....)))).)): 29.8 °C and -11.6 kcal/mol.
The matching figures for GAATGTGGAAACACATTC (((((((....))))))): 59.4 °C and -38.6 kcal/mol.
The matching figures for GAATTAGGAAACCAATTC (((((.(....).))))): 27.7 °C and -10.8 kcal/mol.
On to GAATTAGGAAACTGATTC ((((.((....)).)))), for which, in series [1], the Tm is 33.7 °C. In addition, the folding enthalpy in series [2] was -19.8 kcal/mol.
For the sequence GAATTTGGAAACAGATTC ((((.((....)).)))), the Tm in series [1] was determined as 33.3 °C. Further, the folding enthalpy in series [2] is -25.2 kcal/mol.
Regarding GACAAACGAAAGTTGGTC (((.(((....))).))), the Tm in series [1] worked out at 49.6 °C. Besides, the folding enthalpy in series [2] is -29.9 kcal/mol.
As for GACAAAGGAAACCTTGTC (((((.(....).))))), in series [1], the Tm came out at 36.4 °C. Moreover, the folding enthalpy in series [2] is -29.5 kcal/mol.
The corresponding values for GACAACCGAAAGGTAGTC (((.(((....))).))) are 51.3 °C and -33 kcal/mol.
As for GACAACGAAAGTTGCGTC ((((((....)))..))), in series [1], the Tm was 40.6 °C. Moreover, in series [2], the folding enthalpy is -12.1 kcal/mol.
In the case of GACAACGCGAAAGCGGTC (((..(((....)))))), the Tm in series [1] was determined as 44.9 °C. In addition, the folding enthalpy in series [2] is -13.7 kcal/mol.
The corresponding values for GACAACGGAAACATTGTC (((((.(....).))))) are 34.6 °C and -26.3 kcal/mol.
As for GACAAGCGAAAGCTGGTC (((.(((....))).))), the Tm in series [1] came out at 56.4 °C. For the same sequence, the folding enthalpy in series [2] is -32.4 kcal/mol.
As for GACAAGCGAAAGCTGTC (((.(((....)))))), the Tm in series [1] came to 56 °C. Further, the folding enthalpy in series [2] is -23.1 kcal/mol.
With GACAAGGGAAACCTTGTC (((((((....))))))), in series [1], the Tm came out at 59.4 °C. Moreover, the folding enthalpy in series [2] was -40.4 kcal/mol.
With GACACAGAAATGTGTC ((((((....)))))), the Tm in series [1] is 56.5 °C. Further, in series [2], the folding enthalpy was -28.5 kcal/mol.
The corresponding values for GACACAGGAAACCGTGTC (((((.(....).))))) are 48.4 °C and -41.1 kcal/mol.
GACACCACGAAAGTGGTC (((..(((....)))))): in series [1], the Tm stood at 39 °C. In addition, the folding enthalpy in series [2] is -6.51 kcal/mol.
The corresponding values for GACACCCGAAAGGGCGTC (((.(((....))).))) are 58.9 °C and -36.7 kcal/mol.
The corresponding values for GACACCGAAAGGTACGTC ((((((....)))..))) are 35.8 °C and -14.1 kcal/mol.
Regarding GACACCGAAAGGTTAGTC ((((((....)))..))), the Tm in series [1] came out at 37.5 °C. Further, the folding enthalpy in series [2] is -20.4 kcal/mol.
The corresponding values for GACACCGGAAACAGTGTC (((((.(....).))))) are 44.3 °C and -28.8 kcal/mol.
Take GACACGCCGAAAGGCGTC (((..(((....)))))): the Tm in series [1] amounted to 33.8 °C. Further, the folding enthalpy in series [2] is -6.56 kcal/mol.
For GACACTGGAAACAATGTC ((((.((....)).)))), the Tm in series [1] was found to be 31.9 °C. In addition, the folding enthalpy in series [2] is -33.6 kcal/mol.
The corresponding values for GACACTGGAAACAGTGTC (((((((....))))))) are 66 °C and -37 kcal/mol.
In the case of GACACTGGAAACGGTGTC (((((.(....).))))), the Tm in series [1] turned out to be 52.9 °C. Also, the folding enthalpy in series [2] was -38.8 kcal/mol.
Consider GACAGACGAAAGTCGGTC (((.(((....))).))), for which the Tm in series [1] was found to be 59.6 °C. The folding enthalpy in series [2] is -36.2 kcal/mol.

These data come from the array DNA melting data of Ke et al. (doi:10.1101/2024.01.08.574731).
